Hits are enriched below; roughly 0.58% of the tested compounds scored in any of these assays.
OXTR potentiate: potentiates the human oxytocin receptor response; 0.061% of 320,000 active; P30559; activation, % at 3 µM; CHO-OTR cells, Fluo-8 calcium fluorescence, potentiator mode; 0% = oxytocin EC15, 100% = EC100;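 active = activation above that plate's cutoff, the mean activation of tested compounds plus 3 SD, cut at about 6.6% in these data, passing the limit was not always enough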;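 note: 100% uses oxytocin at 75 nM as the full agonist control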
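System: human OTR in CHO cells; Also added: sub-maximal oxytocin, roughly EC15; Timing: compound 6 min at room temperature before oxytocin, 100 s read; Technique: Fluo-8 intracellular calcium fluorescence, ex 470-495, em 515-575 nm; Controls: oxytocin EC15 low and EC100 high; Replication: singlicate.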
zfTRPN1 agonist: agonists of zebrafish TRPN1 channel. HEK293 zebrafish TRPN1-YFP, Fluo-8 calcium fluorescence; 100% = response to 87 µM carbachol. activation, % at 3 µM. 0.18% of 220,000 active;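 active = activation above its plate's cutoff, the mean activation of test wells on that plate plus 3 SD, cut at about 19% in these data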;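 note: 0% = DMSO alone and 100% = 87 µM carbachol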
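Assay system: Zebrafish TRPN1-YFP in HEK293 cells | Incubation: Dye loading 1 h at 37 °C, then 30 min room temperature | Measured by: Kinetic Fluo-8 fluorescence, ex 470-495, em 515-575 nm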
OXTR ag: activates the human oxytocin receptor | CHO-OTR cells, Fluo-8 calcium fluorescence; normalized: DMSO 0%, oxytocin 100% | activation, % at 3 µM | 0.32% of 320,000 active | AID 2435;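 active = activation above the mean of all tested compounds plus 3 SD, cutoff set per screening run, cut at about 20% in these data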;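 note: peak over basal fluorescence ratio from a 100 s FLIPR kinetic read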
V1aR counter: V1a receptor agonism, counter-screen for OXTR agonists | P37288 | CHO-V1R cells, Fluo-8 calcium fluorescence, agonist mode; 0% DMSO, 100% 3 nM vasopressin | activation, % at 3 µM | 0.25% of 320,000 active | AID 2797;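 active = activation above the mean activation of all tested compounds plus 3 SD, per screening run, cut at about 20% in these data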;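 note: signal is peak over basal fluorescence ratio across a 100 second FLIPR read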
Target sequence (P37288 whole entry, looked up): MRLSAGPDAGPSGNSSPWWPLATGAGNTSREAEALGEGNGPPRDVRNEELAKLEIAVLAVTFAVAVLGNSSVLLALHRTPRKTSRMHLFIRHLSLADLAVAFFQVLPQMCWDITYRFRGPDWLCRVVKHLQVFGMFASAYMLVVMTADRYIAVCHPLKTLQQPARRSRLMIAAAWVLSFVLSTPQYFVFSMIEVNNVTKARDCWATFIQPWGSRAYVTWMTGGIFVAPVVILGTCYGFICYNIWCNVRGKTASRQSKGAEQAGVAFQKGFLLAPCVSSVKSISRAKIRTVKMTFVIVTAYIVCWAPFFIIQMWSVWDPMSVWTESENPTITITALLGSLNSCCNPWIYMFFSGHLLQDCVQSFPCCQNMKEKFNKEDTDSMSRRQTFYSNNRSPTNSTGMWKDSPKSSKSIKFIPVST
TRPML3 agonist: human mucolipin-3 channel agonism; HEK293 TRPML3-YFP, Fluo-8 calcium fluorescence; 100% = the carbachol control signal; activation, % at 3 µM; 0.29% of 220,000 active;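 active = activation above its plate's cutoff, the mean activation of the plate's test wells plus 3 SD, cut at about 12% in these data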;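 note: 0% = DMSO only wells and 100% = carbachol wells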
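Test system – HEK293 line with stable expression of human TRPML3-YFP channel · Control set – carbachol 87 µM final as high control (100%), DMSO as low control (0%) · Signal – Fluo-8 calcium dye fluorescence, ex 470-495, em 515-575 nm · Incubation – 1-h 37 °C dye load, 5-s basal, 120-s post-compound reads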
TRPN1 counter: zebrafish TRPN1 agonism as TRPML3 agonist counter-screen; shares compounds with TRPML3 agonist; HEK293 zebrafish TRPN1-YFP, Fluo-8 calcium fluorescence; scaled: carbachol wells 100%, DMSO wells 0%; activation, % at 3 µM; 10% of 310 active; AID 1525;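 active = mean activation over replicates above a set limit taken from the earlier TRPN1 channel primary screen, cut at about 19% in these data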;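 note: 100% = carbachol and 0% = 0.3% DMSO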
TRPML3 confirm: human TRPML3 agonism, confirmation | shares compounds with TRPML3 agonist | HEK293 TRPML3-YFP, Fluo-8 calcium fluorescence; 100% set by carbachol, 0% by DMSO | activation, % at 3 µM | 80% of 310 active | AID 1526;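 active = activation above a set limit derived from the earlier primary screen, cut at about 12% in these data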
The depositor's hits bear a star; . = not tested or not shown.

SMILES	OXTR potentiate	zfTRPN1 agonist	OXTR ag	V1aR counter	TRPML3 agonist	TRPN1 counter	TRPML3 confirm
CC1(C(=O)NC(=S)NNC(=O)c2ccncc2)CCCCC1	-16	7	10	19	8	.	.
CN(c1ccccc1)S(=O)(=O)c1cccc(Cl)c1Cl	-3	-2	0	-1	53*	-4	40*
Cc1ccc(S(=O)(=O)N2CCC(C)CC2)cc1[N+](=O)[O-]	.	-1	.	.	93*	1	87*
COC(=O)[C@@H](Cc1c[nH]c2ccccc12)NC(=O)c1cc(=O)[nH]c2ccccc12	-3	0	1	1	1	.	.
O=C1CN(S(=O)(=O)c2ccc(F)cc2)CC(=O)N1CCc1ccccc1	.	0	.	.	12*	1	23*
O=S(=O)(c1cnc(Cl)c(Br)c1)N1CCc2ccccc21	-3	-3	0	-1	14*	-2	50*
CC(C)(C)c1cc(C(=O)NNC(=O)c2ccc(Cl)cc2)no1	-9	-2	1	2	-1	.	.
Cc1ccc(N/C(N)=N/c2nc(C)cc(C)n2)cc1	-12	9	7	7	15*	31*	20*
CC(=O)OC1c2ccccc2C(=O)N1Cc1ccccc1 (stereo not drawn)	-3	2	0	1	1	.	.
Cc1ccc(NC(=O)CSC2=C(C#N)C(c3ccco3)CC(=O)N2)cc1 (stereo not drawn)	-14	2	1	2	1	.	.
CCn1c(=O)cc(OCC(=O)Nc2ccc(OC)c(OC)c2)c2ccccc21	-6	4	0	1	23*	7	23*
Cc1ccc(S(=O)(=O)N(CC(=O)N2CCCCC2)c2cccc(C)c2)cc1	-8	0	-1	-1	127*	2	139*
C#CCOc1nc(C)cc(C)c1S(=O)(=O)c1ccccc1C	6	-3	-1	-1	41*	-3	61*
O=S(=O)(c1ccc(Cl)c2ccccc12)N1CCCC1	-1	-3	-2	-1	9	.	.
Cc1ccc(S(=O)(=O)N2CCCCCC2)cc1[N+](=O)[O-]	-6	-1	-3	-2	12*	-1	19*
C=CCn1c(SCCC)nc(O)cc1=O	-12	1	48*	70*	28*	2	0
COc1cc(C)nc(N(C)S(=O)(=O)c2ccccc2Cl)n1	-1	3	0	1	28*	4	67*
O=S(=O)(Nc1ccccc1N1CCCCC1)c1ccc(Cl)s1	-1	-3	-1	-2	139*	-2	110*
CN(CC(=O)NC1(C)CCS(=O)(=O)C1)S(=O)(=O)c1ccc(Cl)cc1 (stereo not drawn)	-8	.	-1	1	.	.	.
CC12CCC(C(=O)N(CSC(=S)N/N=C\c3ccccc3)C1=O)C2(C)C (stereo not drawn)	-16	0	-2	-1	43*	-1	2
COc1ccc(C(=O)Nc2ccc(S(=O)(=O)N3CCCCC3C)cc2)c(OC)c1OC (stereo not drawn)	-6	1	3	3	70*	1	83*
O=c1c2nnn(-c3ccc(Br)cc3)c2ncn1Cc1ccccn1	-5	1	1	2	1	.	.
Cc1cc(C)cc(N2C(=O)CSC2c2cccs2)c1 (stereo not drawn)	-15	-1	-1	0	16*	3	16*
COc1ccc(Cl)cc1N(CC(=O)N1CCCC1)S(=O)(=O)c1ccc(C)cc1	-6	.	1	0	.	.	.
COc1ccc(S(=O)(=O)N2CCCC2CNC(=O)C(=O)NCc2ccccc2Cl)cc1 (stereo not drawn)	-8	.	0	1	.	.	.
SMILES	OXTR potentiate	zfTRPN1 agonist	OXTR ag	V1aR counter	TRPML3 agonist	TRPN1 counter	TRPML3 confirm
COc1cc(/C=C(/C#N)C(=O)NC(C)c2ccccc2)cc(OC)c1O (stereo not drawn)	-5	.	9	7	.	.	.
O=C1c2ccccc2C(=O)N1c1ccc(Cl)cc1	-9	-2	-2	0	0	.	.
NS(=O)(=O)c1ccc(CNC(=O)c2scc3c2CCCC3)cc1	-11	0	0	0	1	.	.
Cc1cc(C)c(C(=O)c2ccc(C(=O)N(C(C)C)C(C)C)cc2)c(C)c1	-7	-2	-2	-2	18*	4	74*
CC(C)(CNC(=O)c1cccs1)N1CCOCC1	6	.	0	1	.	.	.
CCOc1ccc(NC(=O)c2ccccc2NS(=O)(=O)c2ccc(F)cc2)c([N+](=O)[O-])c1	-12	1	7	7	15*	10	34*
Cc1onc(-c2ccc(Cl)cc2)c1-c1ccnn1S(=O)(=O)c1cccc(C(F)(F)F)c1	-12	1	1	1	33*	0	51*
COc1ccc(C2(C)NC(=O)N(CC(=O)Nc3cccnc3Cl)C2=O)cc1 (stereo not drawn)	-3	.	7	5	.	.	.
Cc1ccc(C(=O)NNC(=S)NC(=O)c2ccco2)cc1	-15	18	45*	64*	28*	39*	36*
CC1=NN(c2ccccc2)C(=O)/C1=C\C=C\c1ccccc1	-3	-1	-1	-1	1	.	.
Cc1ccc(S(=O)(=O)N2CC3CCCC2C3)cc1 (stereo not drawn)	2	1	-3	0	33*	0	39*
COc1cc(C(=O)NC2CCN(CC(=O)Nc3cccc(C)c3C)CC2)cc(OC)c1OC	-2	.	1	1	.	.	.
Cc1cc(/C=C2\C(=N)N3C(SCc4ccccc4)=NSC3=NC2=O)c(C)n1Cc1ccccc1	-7	0	0	0	1	.	.
CC(C)[C@H](NS(=O)(=O)c1ccccc1)C(=O)OCC(=O)Nc1ccccc1Sc1ccccc1	-11	-3	0	0	42*	0	66*
O=C(c1ccc(Br)o1)N1CCN(c2ncccn2)CC1	-11	-2	0	0	0	.	.
COc1ccc(S(=O)(=O)N2CCCC2)c(Cl)c1Cl	3	-1	-1	0	11*	0	4
CC(=O)Nc1cccc(OC(=O)c2ccoc2C)c1	-13	0	-1	0	13*	1	4
CCOc1ccc(-n2cnnn2)cc1S(=O)(=O)Nc1c(C)cccc1C	-4	1	0	1	18*	0	0

Screening data deposited in PubChem by The Scripps Research Institute Molecular Screening Center.
